Results from article PMC3034256 (Chemistry & biology, 2011).

Biological target: T1, SHP2 (Homo sapiens, UniProt Q06124)
T1 sequence (Q06124 262-528): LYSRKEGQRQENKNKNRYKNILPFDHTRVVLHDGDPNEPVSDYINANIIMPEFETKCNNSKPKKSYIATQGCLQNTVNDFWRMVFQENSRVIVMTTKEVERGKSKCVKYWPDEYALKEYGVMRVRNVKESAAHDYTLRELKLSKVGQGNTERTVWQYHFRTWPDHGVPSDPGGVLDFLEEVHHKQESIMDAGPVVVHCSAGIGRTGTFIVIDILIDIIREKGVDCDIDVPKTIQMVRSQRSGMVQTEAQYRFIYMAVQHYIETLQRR
Assay: PTP-catalyzed pNPP hydrolysis, SHP2
Assay type: biochemical
Outline: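 The SHP2 catalytic domain (residues 262–528) hydrolysed pNPP at 25 °C, pH 7.0 (50 mM 3,3-dimethylglutarate, 1 mM EDTA, ionic strength 0.15 M). Single-point screening used 10 µM final test compound. IC50 was measured at pNPP = Km by A405 after NaOH quench, fitted to AI/A0 = IC50/(IC50+[I]). For Ki and mode, initial rates at inhibitor 0–3 Ki and pNPP 0.2–5× apparent Km were fitted to kinetic equations.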

What does the source list for `C=C/C(=C/C(=O)C[C@H](C)C[C@@H](C)CC[C@H](O)[C@H](C)C(=O)C[C@@H](O)[C@H](C)[C@@H](C)OC(=O)C[C@@H](O)C1=C(C)C(=O)OC1=O)CC` [TTN, tautomycetin]?
IC50: 2900 ± 200 nM; Ki: 1600 ± 100 nM; reduction of SHP2 activity (10 µM compound, pNPP, pH 7, 25 °C): 80–90%; preference for SHP2 over all PTPs examined (from IC50 values): ≥ 5 fold; mode of SHP2 inhibition (pNPP hydrolysis, 25 °C, pH 7.0): competitive inhibitors
